Screening results from PubChem.
PAD4 FP inh – human PAD4 inhibitors, primary screen, biochemical, fluorescence polarization, 1536-well format | Protein-arginine deiminase type-4 (Homo sapiens), Q9UM07 | recombinant PAD4, RCA probe fluorescence polarization | inhibition, % at 6.36 µM | hit rate 0.41% among 330,000 | AID 485272, 2010;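 active = percent inhibition above a cutoff equal to the mean of all tested compounds plus 3 SD, cut at about 15% in these data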;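 note: 0% = PAD4 with RCA probe and DMSO and 100% = probe without PAD4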
Target sequence (Q9UM07 whole entry, looked up): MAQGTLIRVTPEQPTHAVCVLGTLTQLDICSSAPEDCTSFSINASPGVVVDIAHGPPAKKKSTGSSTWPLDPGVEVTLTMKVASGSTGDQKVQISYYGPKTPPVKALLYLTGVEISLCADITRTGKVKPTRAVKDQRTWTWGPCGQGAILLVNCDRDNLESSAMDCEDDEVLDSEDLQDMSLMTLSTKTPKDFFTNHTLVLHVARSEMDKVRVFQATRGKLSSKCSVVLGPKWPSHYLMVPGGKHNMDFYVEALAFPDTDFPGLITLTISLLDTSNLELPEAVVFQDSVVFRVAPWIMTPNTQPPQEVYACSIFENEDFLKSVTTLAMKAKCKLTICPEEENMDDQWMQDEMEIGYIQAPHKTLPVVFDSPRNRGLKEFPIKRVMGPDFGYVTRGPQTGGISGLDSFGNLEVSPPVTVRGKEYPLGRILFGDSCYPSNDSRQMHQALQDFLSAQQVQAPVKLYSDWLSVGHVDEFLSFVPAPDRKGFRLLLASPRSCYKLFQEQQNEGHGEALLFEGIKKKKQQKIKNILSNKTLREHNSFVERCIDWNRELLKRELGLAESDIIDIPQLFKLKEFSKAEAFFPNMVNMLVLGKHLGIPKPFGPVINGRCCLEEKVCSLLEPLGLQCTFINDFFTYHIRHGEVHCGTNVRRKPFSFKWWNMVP
CTSL1 counter – Fasciola hepatica cathepsin L1 inhibitors, primary screen, counter-screen for PFM18AAP inhibitor project, biochemical, QFRET, fluorogenic peptide substrate; recombinant F. hepatica cathepsin L1, Z-Leu-Arg-MCA fluorescence; inhibition, % at 5.96 µM; hit rate 0.49% among 300,000;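 active = inhibition above the mean of all tested compounds plus 3 SD, set per screening campaign, cut at about 17% in these data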;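 note: 0% = plate median of test compound wells and 100% = 1 µM Z-Phe-Ala-diazomethylketone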
Apaf1 inhib – inhibitors of human Apaf-1 apoptosome, primary screen, biochemical, DEVD-Rh110 fluorescence, uHTS | Apoptotic protease-activating factor 1 (Homo sapiens), O14727 | reconstituted apoptosome caspase-3 activity | inhibition, % at 20 µM | hit rate 0.71% among 330,000 | AID 489030, 2010; active = inhibition of at least 40% at 20 µM;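 note: plate controls were DMSO wells for no effect and DEVD-CHO caspase inhibitor wells for full effect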
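Material: cell-free apoptosome with Apaf-1, procaspase-3 and caspase-9; Buffer or medium: Hepes pH 7.5 with detergent and BSA; Reagent: cytochrome c trigger plus (Z-DEVD)2-Rh110 caspase-3 substrate; Times: compound with Apaf-1, dATP, procaspase-3 30 min, then 50 min reaction, room temperature; Technique: Rh110 fluorescence intensity.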
UCH37 DUB inh – inhibitors of human UCH37 deubiquitinase, primary screen, biochemical, Ub-AMC cleavage, fluorescence. AID 588478, 2011. purified proteasome/UCH37. hit rate 0.33% among 330,000. inhibition, % (concentration not given with the values). Ubiquitin carboxyl-terminal hydrolase isozyme L5 (Homo sapiens), Q9Y5K5;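 active = mean inhibition over replicate wells above about 20%, limit read from the data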;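 note: 0% = compound-free wells with enzyme and 100% = wells lacking proteasome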
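System: Proteasome-associated human UCH37 deubiquitinase; Input: 0.15 nM proteasome in added enzyme buffer; Also added: Ub-AMC substrate from 1 µM stock; Incubation: 30 min compound-proteasome preincubation then 25 min substrate reaction, room temperature; Detection: fluorescence, ex 355 nm, em 460 nm; Read-out: % inhibition of Ub-AMC cleavage fluorescence; Benchmarks: no-proteasome and no-compound wells.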
PP5 primary – PP5 phosphatase inhibitors, primary screen, biochemical, fluorescence; purified PP5c, OMFP substrate fluorescence; inhibition, % at 6.7 µM; hit rate 0.18% among 320,000; AID 1987, 2009;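 active = inhibition above the campaign's mean inhibition across all tested compounds plus 3 SD, cut at about 9.5% in these data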;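 note: 0% = DMSO only and 100% = 100 µM cantharidin control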
GSTO1 inh – inhibitors of recombinant GSTO1, primary screen, counter-screen for RBBP9 inhibitor project, biochemical, fluorescence polarization; Glutathione S-transferase omega-1 (Homo sapiens), P78417; inhibition, % at 5.96 µM; activity-based probe fluorescence polarization; AID 1974, 2009; hit rate 1.1% among 300,000;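 active = inhibition above the campaign mean inhibition plus 3 SD, cut at about 35% in these data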;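 note: 0% = GSTO1-1 with DMSO and 100% = wells lacking GSTO1-1 enzyme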
* marks the source's active call; other numbers are inactive results; / = not tested or not shown. The list is not random: actives were taken first. Their share in the collection is about 2%.

SMILES | PAD4 FP inh | CTSL1 counter | Apaf1 inhib | UCH37 DUB inh | PP5 primary | GSTO1 inh
CN(/C=C/C(=C\C=[N+](C)c1ccccc1)OCCCS(=O)(=O)[O-])c1ccccc1 | 0 | 2 | -4 | 20* | 0 | 15
CON=CCC(=O)Nc1ccc(Oc2ccccc2)cc1 | / | / | / | 6 | / | /
CCCCCOCC1CC(CC(C)=NNC(N)=O)(C(=O)OCC)C(=O)O1 (configuration not stated) | / | / | / | 2 | / | /
Cc1cccc(C)c1NC(=S)/C(=C(\[O-])c1cccs1)[n+]1ccccc1 | -4 | 6 | -1 | 14 | -1 | 1
CC(C)Oc1ccc(Br)cc1/C=N\NC(N)=S | 0 | 47* | 5 | / | -2 | -5
Cc1nnc(NC(=O)CSc2ccc(-c3ccco3)nn2)s1 | -2 | 2 | -4 | 4 | -2 | 54*
O=C(c1ccco1)[C@@H]1[C@@H]2C(=O)N(c3ccc(F)cc3)C(=O)[C@@H]2C2c3ccccc3C=CN21 (some centres not stated) | -13 | 14 | 83* | / | 3 | 31
CNc1oc(Cc2ccccc2)nc1S(=O)(=O)c1ccccc1 | -3 | 22* | -10 | 2 | -1 | -1
CCc1ccc(C(=O)CN(C#N)c2nc(C)cc(C)n2)cc1 | 3 | 58* | 17 | 3 | 1 | -21
COc1ccc2ccccc2c1C=Nn1cnnc1 | / | / | / | 5 | / | /
CCN(CC)c1ccc(C2Nc3cccc4cccc(c34)N2)cc1 | -2 | -3 | 16 | / | 3 | 27
CC1=NOC(=O)/C1=C\c1ccc(-c2ccc(Br)cc2C(=O)O)o1 | -2 | 0 | 9 | -1 | 0 | 7
COC(=O)C1=C(C)N(Cc2ccccc2)C(=NCc2cc(OC)c(OC)c(OC)c2)N[C@H]1c1cccc(F)c1 | 1 | 2 | 12 | 1 | 2 | 6
COc1ccc(CN2C(=O)Cc3c2nc(N)c2c(N)nc(N4CCCCC4)c(C#N)c32)cc1 | -30 | -6 | 51* | -22 | 8 | 48*
Cn1cnnc1SCc1ccc(-c2ccc(Br)cc2)o1 | -12 | 60* | 11 | -6 | 4 | 8
O=C(CC(=O)Nc1cccc(Cl)c1)NN=Cc1ccccc1 | / | / | / | 5 | / | /
COc1ccc(CN2C(=O)C(C)SC2=NN=Cc2ccco2)cc1 (configuration not stated) | / | / | / | 5 | / | /
COc1cc(C=NNS(=O)(=O)c2ccc3ccccc3c2)ccc1OCCN1CCOCC1 | / | / | / | 2 | / | /
CCCCNC(=O)C(C1CCCCC1)N(CCN(C)C)C(=O)CCCN1C(=O)NC(c2ccc(-c3ccccc3)cc2)C(C(=O)OCc2ccccc2)=C1C (configuration not stated) | 4 | / | 64* | 1 | / | /
CCCCn1c(N)c(N(CCOC)C(=O)CN2C(=O)c3ccccc3C2=O)c(=O)[nH]c1=O | 1 | 0 | 9 | 1 | 0 | 3
Cc1ccc(-c2c[n+](Cc3ccc(Cl)cc3)c3n2CCC3)cc1 | 6 | -2 | 14 | 3 | -1 | 1
COc1cc(OC)c(/C=C2\C(=O)Nc3ccccc32)c(OC)c1 | -14 | 38* | -5 | 4 | 4 | 9
Cc1ccc2oc(=O)c3cc(C(=O)NCCCN4C(C)CCCC4C)sc3c2c1 (configuration not stated) | -4 | 17* | 17 | -27 | 2 | -2
COC/C=C/C1=CC2=CC(=O)C(C)(OC(=O)c3ccco3)C(=O)C2=CO1 (configuration not stated) | 24* | -4 | 12 | / | -4 | 36*
O=C(O)c1cc2c(ccc3ccccc32)o1 | -4 | 7 | -25 | -16 | -2 | -2
O=S(=O)(NCCc1ccccc1F)c1cccc(S(=O)(=O)N2CCOCC2)c1 | 5 | -4 | 6 | -1 | 4 | 43*
CC1=NN(c2ccc(Br)cc2)C(=O)/C1=C/c1ccc(-c2ccccc2C(=O)O)o1 | 2 | 0 | 78* | 9 | -1 | 13
